Measured values from ChEMBL document CHEMBL4602735, “Discovery of (1H-Pyrazolo[3,4-c]pyridin-5-yl)sulfonamide Analogues as Hepatitis B Virus Capsid Assembly Modulators by Conformation Constraint” (J Med Chem, 2020).
Activity calls are given as the source filed them. No cut-off for these calls is given here.

How the values were obtained:
[1] = Half life in mouse plasma by HPLC analysis; assay type: ADME, cell-free
Method in brief: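 Prodrug incubated in plasma at 37 °C, with percent remaining determined by HPLC to derive half-life.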

[2] = Stability in pH 7.4 buffer assessed as compound remaining level at 37 degC by HPLC analysis; assay type: physicochemical
Method in brief: (§1)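 Prodrug incubated in buffer (0.1 M HCl, pH 5.8, 6.8 or 7.4) at 37 °C; percent of compound remaining determined by HPLC; remaining percentage reported after 3 h, stability meaning no hydrolysis after 2 h.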

[3] = Stability in pH 6.8 buffer assessed as compound remaining level at 37 degC by HPLC analysis; assay type: physicochemical; method in brief: as §1
Hepatitis B virus [4] = test: Antiviral activity against HBV infected in human HepAD38 cells assessed as reduction in viral DNA levels incubated for 6 days by PCR analysis; assay type: functional, organism-based; conditions: HePAD38, 144 h
Hepatitis B virus [5] = test: Inhibition of HBsAg secretion in HBV infected human HepG2.2.15 cells at 2 uM for 4 days by ELISA; assay type: functional, organism-based; conditions: HepG2 2.2.15
Method in brief: (§2)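 HepAD38 or HepG2.2.15 cells were treated at 2 µM for 4 days, with medium replaced every 2 days. Intracellular and extracellular DNA and RNA were quantified by qPCR or qRT-PCR, and HBeAg and HBsAg by ELISA. Results were compared with DMSO vehicle as mean ± SD, using a two-tailed t-test.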

Hepatitis B virus [6] = test: Inhibition of HBsAg secretion in HBV infected human HepAD38 cells at 2 uM for 4 days by ELISA; assay type: functional, organism-based; method in brief: as §2
Hepatitis B virus [7] = test: Inhibition of HBeAg secretion in HBV infected human HepG2.2.15 cells at 2 uM for 4 days by ELISA relative to control; assay type: functional, organism-based; conditions: HepG2 2.2.15; method in brief: as §2
Hepatitis B virus [8] = test: Antiviral activity against HBV infected in human HepAD38 cells assessed as inhibition of intracellular viral RNA accumulation at 2 uM for 4 days by qPCR or qRT-PCR relative to control; assay type: functional, organism-based; method in brief: as §2
Hepatitis B virus [9] = test: Antiviral activity against HBV infected in human HepAD38 cells assessed as inhibition of intracellular viral DNA accumulation at 2 uM for 4 days by qPCR or qRT-PCR relative to control; assay type: functional, organism-based; method in brief: as §2
Hepatitis B virus [10] = test: Antiviral activity against HBV infected in human HepG2.2.15 cells assessed as inhibition of intracellular viral DNA accumulation at 2 uM for 4 days by qPCR or qRT-PCR relative to control; assay type: functional, organism-based; conditions: HepG2 2.2.15; method in brief: as §2
Hepatitis B virus [11] = test: Antiviral activity against HBV infected in human HepAD38 cells assessed as inhibition of intracellular total viral RNA accumulation at 2 uM for 4 days by qPCR or qRT-PCR relative to control; assay type: functional; method in brief: as §2
Hepatitis B virus [12] = test: Antiviral activity against HBV infected in human HepG2.A64 cells containing reverse transcriptase L180M/T184L/M204V mutant assessed as reduction in viral replication incubated for 6 days by PCR analysis; assay type: functional, organism-based; conditions: HepG2.A64, 144 h
Method in brief: (§3)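 Wild-type HBV replication measured in HepAD38 and HepG2.2.15 cells, lamivudine/entecavir-resistant HBV in HepG2.A64 cells (rtL180M+rtT184L+rtM204V) and multidrug-resistant HBV in HepG2.1403F cells (rtL180M+rtM204V+rtS202G+rtN236T). Read-out is reduction of HBV DNA. EC50 is reported as mean ± SD.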

Hepatitis B virus [13] = test: Antiviral activity against multidrug-resistant HBV infected in human HepG2.1403F cells assessed as reduction in viral replication incubated for 6 days by PCR analysis; assay type: functional, organism-based; conditions: 144 h; method in brief: as §3
Hepatitis B virus [14] = test: Antiviral activity against HBV infected in human HepG2.2.15 cells assessed as reduction in viral DNA levels incubated for 6 days by PCR analysis; assay type: functional, organism-based; conditions: HepG2 2.2.15, 144 h
[15] = Solubility in water at 1 mg at 25 degC by HPLC analysis; assay type: physicochemical
Method in brief: (§4)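 Solubility determined in water or 0.067 M phosphate buffer at pH 5.8, 6.8 and 7.4. Values are reported in mg/mL; ND means below the detection limit.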

[16] = Solubility in pH 5.8 phosphate buffer at 1 mg at 25 degC by HPLC analysis; assay type: physicochemical; method in brief: as §4
[17] = Solubility in pH 6.8 phosphate buffer at 1 mg at 25 degC by HPLC analysis; assay type: physicochemical; method in brief: as §4
HepG2 2.2.15 = test: Inhibition of reverse transcriptase in HBV infected in human HepG2.2.15 cells assessed as induction of intracellular viral RNA accumulation at 2 uM for 4 days by qPCR or qRT-PCR relative to control; assay type: cell-based; conditions: Hepatitis B virus
[18] = Cytotoxicity in human HepG2 cells assessed as induction of cell killing; assay type: cell-based
[19] = Solubility in pH 7.4 phosphate buffer at 1 mg at 25 degC by HPLC analysis; assay type: physicochemical; method in brief: as §4
[20] = Cytotoxicity in human HepAD38 cells assessed as induction of cell killing; assay type: cell-based
[21] = Selectivity index, ratio of CC50 for cytotoxicity in human HepAD38 cells assessed as induction of cell killing to EC50 for antiviral activity against HBV infected in human HepAD38 cells assessed as reduction in viral DNA levels incubated for 6 days by PCR analysis; assay type: toxicity, cell-based; conditions: read-out: Ratio CC50/EC50

Cc1cc(Nc2nn(C3CC3)c3cnc(S(=O)(=O)N4CCC(OC(=O)[C@@H](N)C(C)C)CC4)cc23)ccc1F.O=C(O)C(F)(F)F
half-life [1]: 18 h
Stability [2]: Stable
Stability [3]: Unstable

CCOC(=O)C1=C(CN2CCOCC2)NC(c2nccs2)=NC1c1ccc(F)cc1Br (stereo not given)
EC50 (Hepatitis B virus [4]): 0.013 µM
inhibition (Hepatitis B virus [5]): inactive
inhibition (Hepatitis B virus [6]): inactive
inhibition (Hepatitis B virus [7]): Active
inhibition (Hepatitis B virus [8]): Active
inhibition (Hepatitis B virus [9]): Active
inhibition (Hepatitis B virus [10]): Active
inhibition (Hepatitis B virus [11]): Active
EC50 (Hepatitis B virus [12]): 0.0063 µM
EC50 (Hepatitis B virus [13]): 0.042 µM
EC50 (Hepatitis B virus [14]): 0.0066 µM

Cc1cc(Nc2nn(C3CC3)c3cnc(S(=O)(=O)N4CCC(OC(=O)CN(C)C)CC4)cc23)ccc1F.O=C(O)/C=C\C(=O)O
solubility [15]: 4200 µg/mL
solubility [16]: 7930 µg/mL
solubility ([17]; BLD = below limit of detection): Bld

Nc1ccn([C@@H]2CS[C@H](CO)O2)c(=O)n1 [LAMIVUDINE]
EC50 (Hepatitis B virus [4]): 0.07 µM
inhibition (HepG2 2.2.15): Active
EC50 (Hepatitis B virus [12]): > 10 µM
EC50 (Hepatitis B virus [13]): > 10 µM
EC50 (Hepatitis B virus [14]): 0.0038 µM
CC50 [18]: > 100 µM

Cc1cc(Nc2nn(C3CC3)c3cnc(S(=O)(=O)N4CCC(OC(=O)CN(C)C)CC4)cc23)ccc1F.Cl
solubility [15]: 6900 µg/mL
solubility [16]: 6750 µg/mL
solubility ([17]; phosphate buffer, read-out: solubility): 40 µg/mL
solubility [19]: 16 µg/mL

O=S(=O)(c1ccc2c(c1)c(Nc1ccc(F)cc1Cl)nn2C1CC1)N1CCC(O)CC1
EC50 (Hepatitis B virus [4]): 4 µM
CC50 [20]: > 100 µM
selectivity ratio at 144 h [21]: > 25

Cc1cc(Nc2nn(C3CC3)c3ccc(S(=O)(=O)N4CCC(O)CC4)cc23)ccn1
EC50 (Hepatitis B virus [4]): > 20 µM
CC50 [20]: 46.6 µM
selectivity ratio at 144 h [21]: < 23

O=S(=O)(c1ccc2c(c1)c(Nc1ccc(F)cc1)nn2C1CC1)N1CCCC(O)C1 (stereo not given)
EC50 (Hepatitis B virus [4]): 0.25 µM
CC50 [20]: 19.1 µM
selectivity ratio at 144 h [21]: 76.2

O=S(=O)(c1cc(F)c2c(c1)c(Nc1cc(F)c(F)c(F)c1)nn2C1CC1)N1CCC(O)CC1
EC50 (Hepatitis B virus [4]): 2 µM
CC50 [20]: > 100 µM
selectivity ratio at 144 h [21]: > 50

O=S(=O)(c1ccc2c(c1)c(Nc1ccc(F)c(C3CC3)c1)nn2C1CC1)N1CCC(O)CC1
EC50 (Hepatitis B virus [4]): 0.68 µM
CC50 [20]: 5.86 µM
selectivity ratio at 144 h [21]: 8.6

O=S(=O)(c1ccc2c(c1)c(Nc1ccc(F)c(C(F)F)c1)nn2C1CC1)N1CCC(O)CC1
EC50 (Hepatitis B virus [4]): 0.29 µM
CC50 [20]: 13.6 µM
selectivity ratio at 144 h [21]: 47
